Screening results from PubChem BioAssay.
TAAR1 agonist – agonists of human TAAR1. Q96RJ0. CHO RD-HGA16 TAAR1, Fluo-8 calcium fluorescence; vehicle wells 0%, saturating PEA agonist 100%. activation, % at 3 µM. 0.99% of 360,000 active;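 active = activation above the mean activation of all test compounds in the run plus 3 SD, cut at about 38% in these data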
Target sequence (Q96RJ0 whole entry, looked up): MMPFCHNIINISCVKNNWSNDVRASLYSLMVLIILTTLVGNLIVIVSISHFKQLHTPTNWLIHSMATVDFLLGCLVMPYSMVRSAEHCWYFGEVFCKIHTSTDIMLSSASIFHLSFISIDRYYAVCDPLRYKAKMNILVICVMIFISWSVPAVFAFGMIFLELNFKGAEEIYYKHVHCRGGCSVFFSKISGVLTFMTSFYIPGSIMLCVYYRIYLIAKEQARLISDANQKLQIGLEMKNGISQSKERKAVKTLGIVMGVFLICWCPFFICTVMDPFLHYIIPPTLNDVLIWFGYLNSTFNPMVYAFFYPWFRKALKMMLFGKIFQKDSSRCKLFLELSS
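test system = CHO RD-HGA16 cells carrying human TAAR1 plus Gα16 | schedule = 17-24 h seeding, 75 min 37 °C dye, 30 min RT | compound dosing = 3 µM single concentration | control set = DMSO and PEA EC100 | replicates = n 1 | signal = Fluo-8 fluorescence, 5 s baseline then 140 s kinetic read | measure = percent activation vs PEA EC100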
TAAR1 antagonist – antagonists of human TAAR1; CHO RD-HGA16 TAAR1, Fluo-8 calcium fluorescence, antagonist; inhibition, % at 3 µM; Q96RJ0; 1.5% of 360,000 active; AID 624466;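 active = inhibition above a per-plate cutoff, the mean inhibition of test compounds on that plate plus 3 SD, cut at about 49% in these data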;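 note: 0% = DMSO plus EC80 beta-PEA response and 100% = DMSO alone without agonist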
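Material: RD-HGA16 CHO cells with stable hTAAR1 and Gα16; Dosing: single nominal final test compound concentration of 3 µM; Schedule: seeding 17-24 h prior, 75-min 37 °C, 30-min RT dye loading; Detection: kinetic Fluo-8 calcium fluorescence measurement; Measure: % inhibition from peak post-agonist over basal fluorescence ratio; Benchmarks: vehicle and agonist controls.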
OX1R antag-1 – antagonists of human orexin 1 receptor | O43613 | CHO/OX1R cells, Fluo-8 calcium fluorescence, orexin A | inhibition, % at 5 µM | 0.43% of 330,000 active;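 active = inhibition above its plate's threshold, mean inhibition of all tested compounds on the plate plus 3 SD, cut at about 37% in these data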;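 note: 0% = orexin A challenge wells and 100% = SB-334867-A antagonist wells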
OX1R antag-2 – blocks the human orexin 1 receptor; O43613; OX1R-expressing cells, FRET antagonist read-out; inhibition, % at 6.6 µM; 1.8% of 330,000 active; in the data active = inhibition mostly above about 38%, no sharp cut-off; inactive = mostly below about 40%;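 note: 0% = agonist challenge alone and 100% = reference antagonist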
GPR7 antag – blocks human GPR7 receptor signaling; P48145; GPR7-expressing cells, fluorescence antagonist assay; inhibition, % at 4.4 µM; 1.1% of 290,000 active; in the data active = inhibition above about 16%, passing the limit was not always enough;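 note: cells stimulated with the agonist NPW; 0% = agonist with vehicle and 100% = vehicle without agonist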
CHO parental Ca – signal in parental CHO cells, OX1R antagonist counter-screen. parental CHO-K1, ATP-induced calcium, Fluo-8 fluorescence. inhibition, % at 5.6 µM. 0.63% of 330,000 active. AID 463079;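 active = inhibition above that plate's mean sample inhibition plus 3 SD, cut at about 26% in these data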;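 note: 0% = ATP-challenged DMSO wells and 100% = DMSO wells without ATP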
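Test system: untransfected parental CHO cell line; also added: ATP stimulus; dosing: 5.6 µM, single dose; signal: calcium-sensitive Fluo-8 fluorescence; measure: percent inhibition of ATP-evoked calcium rise, normalized to controls; benchmarks: low control ATP plus DMSO, high control DMSO only; replication: one well per compound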
TAAR1 ag conf – confirmation of human TAAR1 agonists; shares compounds with TAAR1 agonist; CHO RD-HGA16 TAAR1, Fluo-8 calcium fluorescence; scaled: DMSO 0%, maximal phenethylamine 100%; activation, % at 3 µM; 82% of 2,400 active;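 active = activation above a cutoff set at the run's mean compound activation plus 3 SD, cut at about 39% in these data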
Ga16 ag counter – nonselective agonism, TAAR1 counter-screen | shares compounds with TAAR1 agonist | activation, % at 3 µM | CHO-Ga16 parental, Fluo-8 calcium fluorescence; normalized to maximal ATP response, DMSO zero | 50% of 2,400 active | AID 651787;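 active = activation above the run cutoff, the mean activation over all tested wells plus 3 SD, cut at about 12% in these data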;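 note: 0% = DMSO wells and 100% = maximal ATP response on the peak over basal ratio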
TAAR1 desensitize – human TAAR1 agonist that also desensitizes the receptor; CHO RD-HGA16 hTAAR1, Fluo-8 calcium, beta-PEA response inhibition; inhibition, % at 3 µM; 46% of 2,400 active; shares compounds with TAAR1 agonist;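 active = inhibition above the run cutoff, the mean inhibition of all test compounds plus 3 SD, cut at about 49% in these data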;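 note: beta-PEA stimulus applied at its EC80; loss of beta-PEA calcium signal after compound pretreatment read as receptor desensitization; 0% = DMSO with beta-PEA at EC80 and 100% = DMSO alone without agonist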
Ga16 nonsel ant – counter-screen for TAAR1 agonists: nonselective Ga16 antagonists. shares compounds with TAAR1 agonist. CHO-Ga16 ATP-induced calcium, Fluo-8 fluorescence. inhibition, % at 3 µM. 39% of 2,400 active. AID 651952;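 active = inhibition above the plate's mean compound inhibition plus 3 SD, computed per plate, cut at about 22% in these data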;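 note: 0% = EC80 ATP with DMSO and 100% = DMSO wells without ATP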
Numbers without * were called inactive; nt = no result shown. Sampled rows, rich in hits. Any-hit rate of the full collection: about 4.5%.

SMILES	TAAR1 agonist	TAAR1 antagonist	OX1R antag-1	OX1R antag-2	GPR7 antag	CHO parental Ca	TAAR1 ag conf	Ga16 ag counter	TAAR1 desensitize	Ga16 nonsel ant
O=C(CNCc1ccccn1)N1CCc2ccccc2C1	46.7*	2.9	-2.0	11.4	-0.1	-6.8	28.4	0.1	-2.2	5.7
C/C=C(/C)C(=O)OC(C)(C)[C@@H]1Cc2c(ccc3ccc(=O)oc23)O1	6.8	10.4	-27.1	36.5	-9.9	-17.2	nt	nt	nt	nt
Cc1ccc(OCCNC(=O)[C@@H](Cc2ccccc2)NC(=O)[C@H]2O[C@@H](n3ccc(=O)[nH]c3=O)[C@H](O)[C@@H]2O)cc1C	5.2	-21.9	nt	nt	nt	nt	nt	nt	nt	nt
COc1ccccc1C(=O)NC(=O)COC(=O)c1cccc(NC(C)=O)c1	3.4	-41.2	-17.7	17.1	1.3	-9.7	nt	nt	nt	nt
O=C(NCC(=O)N(c1ccc(F)cc1)C(C(=O)NC1CCCC1)c1ccncc1)c1ccco1 (stereo not drawn)	-2.5	5.6	-2.0	6.6	-20.4	-9.0	nt	nt	nt	nt
Cc1onc(-c2ccccc2)c1C(=O)NNC(=S)NC(=O)c1ccc(Cl)cc1Cl	131.8*	107.8*	-7.7	3.3	-10.3	3.1	149.0*	120.9*	106.5*	92.2*
COc1ccc(N(C(=O)CNC(=O)c2cccs2)C(C(=O)NC2CCCC2)c2ccncc2)cc1 (stereo not drawn)	5.4	-18.4	-30.4	7.0	4.8	-3.3	nt	nt	nt	nt
O=C(Nc1cccc2ccccc12)c1ccc([N+](=O)[O-])o1	-0.8	-3.1	-11.1	29.3	-22.0	-7.3	nt	nt	nt	nt
CC(=O)Nc1ccc(S(=O)(=O)N2CCCC2)cc1	-0.7	-5.5	-2.6	15.0	-6.6	-9.0	nt	nt	nt	nt
COc1ccc(CC(N)c2csc(Nc3nccc(C(F)(F)F)n3)n2)cc1 (stereo not drawn)	51.8*	22.0	nt	nt	nt	nt	52.5*	20.9*	27.9	22.9*
CCCCc1ccc(NC(=O)C2CCN(S(C)(=O)=O)CC2)cc1	57.4*	26.5	-15.2	3.2	-9.1	-6.3	-1.3	1.0	0.8	11.1
O=C(NCc1ccccc1)C(c1cc2ccccc2o1)n1c(=O)c(-c2cc3ccccc3[nH]2)nc2ccccc21 (stereo not drawn)	2.3	7.1	nt	nt	nt	nt	nt	nt	nt	nt
Cn1c(SCc2ccccc2C#N)nc2ccccc2c1=O	4.6	7.9	-22.2	37.2	-2.3	-0.4	nt	nt	nt	nt
C[C@H]1COc2cccc(N3CCCC3)c2S(=O)(=O)N1	4.3	-23.1	nt	nt	nt	nt	nt	nt	nt	nt
CN(Cc1nccn1C)C(=O)CC1C(=O)NCCN1Cc1ccc(F)cc1Cl (stereo not drawn)	6.9	-8.6	-13.8	38.9	-17.7	-1.4	nt	nt	nt	nt
Cc1nnc(SCC(=O)NCCC2=CCCCC2)[nH]c1=O	74.4*	69.1*	-9.9	-1.6	nt	-11.6	94.5*	9.6	87.6*	13.8
OC(COCc1ccccc1)Cn1cnc2ccccc21 (stereo not drawn)	7.5	9.3	-5.1	4.5	-9.8	-15.4	nt	nt	nt	nt
Cc1onc(-c2ccccc2)c1C(=O)NNC(=S)NC(=O)/C=C/c1ccccc1	136.4*	54.9*	-11.2	-0.5	-1.7	-7.1	148.6*	125.8*	89.8*	61.0*
O=C1c2cccc3c(O)ccc(c23)C(=O)N1Cc1ccco1	132.0*	39.0	nt	nt	-0.8	nt	158.0*	187.5*	74.1*	79.9*
O=C(NCCc1ccccc1)c1ccc([N+](=O)[O-])cc1	56.2*	32.0	-12.0	20.8	2.4	-6.2	96.8*	4.5	56.9*	-3.8
COc1ccc(-c2cc3ccccc3n2CC(O)Cn2nc(C)cc2C)cc1 (stereo not drawn)	1.4	-6.2	-31.1	4.7	-3.5	-23.3	nt	nt	nt	nt
COc1ccc(Nc2nc(N3CCCC3)c3ccccc3n2)cc1	67.1*	48.2	1.0	29.6	2.1	-1.7	89.4*	9.4	86.3*	18.7
